PfM18AAP inh-1 = PfM18AAP inhibitors, malaria aminopeptidase, primary screen, biochemical, QFRET, recombinant enzyme; M18 aspartyl aminopeptidase (Plasmodium falciparum 3D7); H-Glu-NHMec fluorogenic cleavage; inhibition, % at 7.35 µM; hit rate 1.2% among 290,000;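 active means inhibition above the campaign mean inhibition over all tested compounds plus 3 SD, cut at about 28% in these data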;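 further: 0% = plate median of test compound wells and 100% = 2 mM ZnCl2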
Hck Nef HTS = inhibitors of Nef-activated human Hck kinase, primary screen, biochemical, Z-Lyte FRET, 384-well, Hck-YEEI; Tyrosine-protein kinase HCK (Homo sapiens), P08631; Recombinant Hck-YEEI plus Nef, Z-Lyte FRET kinase assay; inhibition, % at 20 µM; AID 463187, 2010; hit rate 0.68% among 220,000;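 active means Hck-Nef kinase inhibition above about 50%, limit read from the data; inactive means inhibition below that limit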;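 further: 0% = DMSO with Hck plus Nef and 100% = Hck alone without Nef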
Target sequence (P08631 whole entry, looked up): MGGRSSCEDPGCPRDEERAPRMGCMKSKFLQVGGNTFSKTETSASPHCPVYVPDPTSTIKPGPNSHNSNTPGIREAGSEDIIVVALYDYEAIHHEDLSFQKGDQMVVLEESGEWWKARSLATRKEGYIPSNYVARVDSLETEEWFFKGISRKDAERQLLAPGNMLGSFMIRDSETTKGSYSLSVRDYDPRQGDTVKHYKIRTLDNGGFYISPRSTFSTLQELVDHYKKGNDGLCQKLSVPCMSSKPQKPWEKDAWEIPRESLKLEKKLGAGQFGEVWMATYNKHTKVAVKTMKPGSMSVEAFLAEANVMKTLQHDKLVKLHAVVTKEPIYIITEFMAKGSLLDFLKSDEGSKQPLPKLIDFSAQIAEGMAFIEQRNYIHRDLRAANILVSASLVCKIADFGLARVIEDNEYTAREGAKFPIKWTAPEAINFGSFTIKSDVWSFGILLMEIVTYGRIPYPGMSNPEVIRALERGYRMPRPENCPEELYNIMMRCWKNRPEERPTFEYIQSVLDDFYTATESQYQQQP
Runt-CBFb FRET = inhibitors of RUNX1 Runt–CBFb binding, primary screen, biochemical, FRET, Cerulean-Runt, Venus-CBFb, uHTS; Cerulean-Runt/Venus-CBFb FRET ratio 530/480, 1 h; hit rate 0.46% among 220,000; inhibition, % at 20 µM; AID 1496, 2009; Runt-related transcription factor 1 (Homo sapiens) + Core-binding factor subunit beta …;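 active means inhibition over about 50% at 20 µM in the single-dose screen, limit read from the data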;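 further: 0% = DMSO wells and 100% = excess unlabeled CBFb competitor control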
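Assay system: Cerulean-Runt domain fusion protein, energy donor; Signal: fluorescence energy transfer, 422 nm excitation, 530/480 nm emission; Timing: 1 h compound exposure, room temperature; Control set: unlabeled CBFb; Medium: Tris buffer pH 7.5 with salts and BSA; Compound: single test concentration of 20 µM, 1% DMSO final; Probe or stimulus: Venus-CBFb 100 nM.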
RanGTP-Imp inh = inhibitors of RanGTP-importin-beta interaction, primary screen, biochemical, FRET, CFP-Ran, YFP-importin-beta, homogeneous; cell-free CFP-Ran/YFP-importin-beta FRET ratio; inhibition, % (no concentration beside the values); hit rate 1.1% among 300,000;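 active means more than half of the replicate wells show a fall in the fluorescence ratio signal beyond about 16%, limit read from the data, passing the limit was not always enough; inconclusive means exactly half of the replicate wells pass the set limit; inactive means fewer than half of replicates pass the limit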;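 further: 0% = DMSO wells and 100% = Ran loaded with GDP instead of GTP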
Runt-SMMHC FRET = inhibitors of RUNX1 Runt–CBFb-SMMHC binding, primary screen, biochemical, FRET, Cerulean-Runt, Venus-CBFb-SMMHC, uHTS; Runt-related transcription factor 1 (Homo sapiens) + Core-binding factor subunit beta …; Cerulean-Runt/Venus-CBFb-SMMHC FRET ratio 530/480, 1 h; inhibition, % at 20 µM; hit rate 0.74% among 220,000; AID 1434, 2008;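 active means mean inhibition across duplicate retests at 20 µM reaching about 50%, limit read from the data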;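 further: 0% = DMSO wells and 100% = wells with excess untagged CBFb-SMMHC; inhibitors lower the FRET ratio by blocking Runt binding to CBFb-SMMHC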
RBBP9 inh = human RBBP9 inhibitors, primary screen, biochemical, fluorescence polarization, FP-Rh probe, HTS. Serine hydrolase RBBP9 (Homo sapiens), O75884. recombinant RBBP9. inhibition, % at 7.94 µM. hit rate 0.2% among 220,000. AID 1515, 2009;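 active means inhibition above the campaign mean of all tested compounds plus 3 SD, cut at about 14% in these data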;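 further: plate controls were DMSO wells with RBBP9 for no effect and wells lacking RBBP9 protein for full effect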
Target sequence (O75884 whole entry, looked up): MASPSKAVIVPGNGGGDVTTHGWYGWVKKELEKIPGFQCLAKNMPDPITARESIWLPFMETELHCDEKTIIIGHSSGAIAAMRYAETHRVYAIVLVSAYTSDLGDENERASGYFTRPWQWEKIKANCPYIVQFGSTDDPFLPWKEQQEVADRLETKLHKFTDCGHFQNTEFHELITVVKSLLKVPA
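Test system – recombinant human RBBP9 · Input – RBBP9 2.5 µM in dispensing solution, pre-mixing · Medium – Tris buffer pH 8.0, NaCl, Pluronic · Schedule – preincubation 30 min plus labeling 45 min at 25 °C · Measured by – fluorescence polarization · Measure – % inhibition · Controls – DMSO and no-protein wells · Replicates – one well per compound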
PfM18AAP inh-2 = PfM18AAP inhibitors, malaria aminopeptidase, confirmation, biochemical, QFRET, recombinant enzyme, triplicate; shares compounds with PfM18AAP inh-1; H-Glu-NHMec fluorogenic cleavage; inhibition, % at 7.35 µM; hit rate 28% among 2,400; AID 2170, 2009;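 active means mean inhibition over replicate wells above the hit cutoff set for the earlier primary screen, cut at about 29% in these data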;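 further: 0% = median of test compound wells and 100% = 2 mM ZnCl2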
CTSL1 counter = cathepsin L1 inhibitors, retest, confirmation, counter-screen for PFM18AAP inhibitor project, biochemical, QFRET, triplicate | shares compounds with PfM18AAP inh-1 | purified cathepsin L1, Z-Leu-Arg-MCA fluorescence | inhibition, % at 5.96 µM | 2,400 tested, under 10 active | AID 2178, 2009;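 active means average inhibition across replicates above the hit cutoff set in the earlier primary screen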;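 further: 0% = median of test compound wells and 100% = Z-Phe-Ala-diazomethylketone 1 µM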
Starred values were filed as active, the others as inactive; ? = inconclusive; / = not tested or not shown. Hits are enriched below; roughly 2.9% of the tested compounds scored in any of these assays.

SMILES	PfM18AAP inh-1	Hck Nef HTS	Runt-CBFb FRET	RanGTP-Imp inh	Runt-SMMHC FRET	RBBP9 inh	PfM18AAP inh-2	CTSL1 counter
O=C(Cc1cccs1)NNC(=S)NC(=O)c1ccco1	34*	19	15	7	4	-9	-16	-3
COc1cc(/C=N/NC(=O)c2ccncc2)ccc1OC(C)=O	14	/	/	-5	/	/	/	/
Oc1ccccc1NCC(O)Cn1ccc2ccccc21 (stereo unspecified)	56*	1	14	9	8	6	18	1
O=C(NCc1ccc(F)cc1)C1CCCN(C(=O)Nc2ccc(F)cc2)C1 (stereo unspecified)	-3	/	/	1	/	/	/	/
N#Cc1cc(O)c(-n2nnc3ccccc32)cc1C#N	1	16	0	-2	-5	7	/	/
O=C(Nc1ncn[nH]1)C(F)(F)C(F)F	32*	-20	1	3	2	-3	8	-8
O=C(Oc1ccc(-c2cnc3ccccc3n2)cc1)c1cccc([N+](=O)[O-])c1	-1	5	2	1	-4	-6	/	/
CCCCNC(=O)C(c1ccc(OCC(=O)OC)c(C(=O)OC)c1)N(CCc1c[nH]c2ccccc12)C(=O)CCCCCN1C(=O)NC(c2ccc(-c3ccccc3)cc2)C(C(=O)OCc2ccccc2)=C1C (stereo unspecified)	/	22	-7	8	-3	/	/	/
CC1CN(C(=O)/C=C/c2ccccc2Cl)CC(C)O1 (stereo unspecified)	-5	/	/	?	/	/	/	/
Cc1ccccc1/C=N/n1c(-c2cc(-c3ccccc3)n[nH]2)n[nH]c1=S	7	10	10	4	31	-15	/	/
Cc1c(C(=O)c2no[n+]([O-])c2C(=O)c2cnn(C)c2C)cnn1C	59*	1	36	0	29	-11	77*	5
Cc1ccc(C(=O)Nc2ccc3c(c2)C(=O)N(CC2CCCO2)C3=O)cc1 (stereo unspecified)	1	/	/	8	/	/	/	/
Cc1ccc2sc(NNC(=O)C3=COCCO3)nc2c1C	32*	27	26	0	12	-7	21	-1
Cc1ccc(NS(=O)(=O)c2cc([N+](=O)[O-])ccc2NNC(=S)Nc2cc(C)ccc2C)c(C)c1	39*	-1	-2	4	-24	-5	39*	0
O=C(NCCN1CCOCC1)NC1(C(F)(F)F)Oc2ccc(Cl)cc2O1 (stereo unspecified)	87*	0	13	2	9	7	89*	-4
CCOC(=O)c1c(C)[nH]c(C)c1S(=O)(=O)NCCN1CCN(c2ccccc2F)CC1	4	/	/	-2	/	/	/	/
O=C(CNS(=O)(=O)c1ccccc1)NNC(=O)C(Cl)Cl	50*	10	2	3	1	-7	27	9
COc1cc(NC(=O)NCC2CCN(Cc3ccccc3C)CC2)cc(OC)c1OC	-7	/	/	-3	/	/	/	/
CC1CCCN(C(c2ccccc2)c2sc3ncnn3c2O)C1 (stereo unspecified)	55*	3	0	4	-3	2	-28	1
COC(=O)c1cc([N+](=O)[O-])c(-n2cncn2)c([N+](=O)[O-])c1	83*	26	/	?	/	-9	44*	-4
CCN(CC)c1ccc(/C=N/NC(=S)NC)c(O)c1	41*	1	8	-1	22	-1	10	12
COc1ccc(-c2nc(N)n(C(=O)c3ccccc3)n2)cc1	-2	-36	0	?	0	-6	/	/
Cc1nc(C)c(-c2ccnc(/N=C/NO)n2)s1	-5	18	2	3	0	-2	/	/
CC(=O)c1c(OC(=O)c2ccco2)c2ccccc2n1C	3	-2	0	4	-3	-5	/	/
Cc1cc(C)nc(SSc2nc(C)cc(C)n2)n1	61*	/	/	-2	/	/	28	5
SMILES	PfM18AAP inh-1	Hck Nef HTS	Runt-CBFb FRET	RanGTP-Imp inh	Runt-SMMHC FRET	RBBP9 inh	PfM18AAP inh-2	CTSL1 counter
CCc1ccccc1NC(=S)Nn1cnnc1	76*	/	/	/	/	/	70*	-7
O=C(O)C1=C[C@@H](c2ccc3c(c2)OCO3)C[C@@H](OCc2ccc(CO)cc2)O1	36*	-2	2	4	2	5	-13	2
CCOc1ccc(C2CC(=O)NC2=O)cc1 (stereo unspecified)	2	/	/	-2	/	/	/	/
COc1c(C)cc(Br)cc1C(=O)NC(=S)NCc1ccco1	8	/	/	4	/	/	/	/
O=c1c2cn[nH]c2[nH]c(=S)n1-c1ccccc1Cl	37*	8	0	5	3	3	21	1
O=C(CN1CCN(c2ccc(O)cc2)CC1)N1CCc2ccccc21	42*	/	/	-1	/	/	1	4
COc1ccc(Nc2nc(NN)nc(C)c2[N+](=O)[O-])cc1	52*	18	6	1	-7	8	22	-1
Oc1ccc(/C=N/n2c(COc3ccccc3)n[nH]c2=S)cc1O	53*	/	/	-1	/	/	20	-8
O=C(CSc1nnc(-c2cccc(F)c2)o1)Nc1nncs1	50*	25	0	-3	2	4	-32	-3
CCOC(=O)C(C)Sc1nc2c(c(=O)[nH]c(=O)n2C)n1C/C=C(/C)Cl (stereo unspecified)	37*	2	31	4	32	-1	3	3
CCC(=O)c1cn([C@@H](CCC(OC)OC)CC(=O)OC(C)(C)C)cc1CC	/	/	/	0	/	/	/	/
O=C1CSC(=S)N1N=C1CCCCCC1	39*	1	12	/	6	-8	1	-1
O=S(=O)(Nc1ncn[nH]1)c1ccc2ccccc2c1	51*	5	0	-4	1	-4	41*	-2
O=S(=O)(c1ccc(F)c(F)c1)N1CCN(c2ccccn2)CC1	-3	/	/	2	/	/	/	/
CCCCN(C(=O)/C=C/c1ccc(OC)cc1)C1CCS(=O)(=O)C1 (stereo unspecified)	/	/	/	3	/	/	/	/
CCCC(=O)Nc1c2c(nc3ccccc13)N(c1ccccc1)CC2	-2	29	3	2	6	-8	/	/
O=C(CCc1ccc(O)c(O)c1)N/N=C/c1ccc2c(c1)OCO2	79*	/	/	4	/	/	50*	4
CCCn1c(C(C)NC(=O)c2ccccc2)nc2ccccc21 (stereo unspecified)	-1	1	-1	0	1	-7	/	/
COc1ccccc1CNC(=O)CSc1nc2ccccc2c(=O)n1CCCN1CCOCC1	2	7	-2	-2	-2	-3	/	/

Source: PubChem (several laboratories)
